The species entered for assay [1] is Mus musculus. As to the kind of experiment: Antiallodynic activity in oxaliplatin-induced neuropathy pain CD-1 mouse model assessed as reversal of enhancement of pain threshold at 0.3 to 1 nmol, IT measured after 80 mins by cold plate assay. Type of assay: functional, organism-based. Particulars: dose 0.3-1 nmol. In outline: (§1)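 Male CD-1 mice (22–25 g) given oxaliplatin 2.4 mg kg⁻¹ i.p. in 5% glucose on days 1–2, 5–9 and 12–14. Test agents were dissolved in saline and injected intrathecally (5 µl, L4–L5) at 0.1–1 nmol from day 14. Cold plate held at 4 °C. Latency to first paw lift/lick was recorded every 15 min.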

Assay [2] deals with Pannexin-1 (Mus musculus) (UniProt Q9JIP4). As to the kind of experiment: Inhibition of mouse Panx-1 expressed in Xenopus laevis oocytes assessed as inhibition of membrane current cells held at -60 mV and voltage steps to +60 mV in presence of CBX at 50 uM measured by Whole cell voltage clamp assay relative to control. The format is cell-based. Particulars: Oocyte. An outline of the steps:
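Xenopus oocytes expressing Panx-1 were studied by two-electrode voltage clamp (3 M KCl electrodes) under continuous perfusion with OR2 Ringer, pH 7.5. Cells were held at −60 mV, with 5 s steps to +60 mV at 0.1 Hz. Compounds were screened at 50 µM and inhibition expressed as % of membrane current, n = 1–3 oocytes.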

The next assay concerns the target Pannexin-1 (Mus musculus, UniProt Q9JIP4). As to the kind of experiment: Inhibition of mouse Panx-1 expressed in Xenopus laevis oocytes assessed as inhibition of membrane current cells held at -60 mV and voltage steps to +60 mV in presence of CBX measured by Whole cell voltage clamp assay relative to control. Type of assay: cell-based, Oocyte. In outline:
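Two-electrode voltage clamp of Panx-1-expressing Xenopus oocytes perfused with OR2, pH 7.5. Holding potential −60 mV, with repetitive 5 s steps to +60 mV at 0.1 Hz. Compound was applied at increasing concentrations to build dose–response curves and derive IC50.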

Assay [3] is filed under the species Mus musculus. In words: Antiallodynic activity in oxaliplatin-induced neuropathy pain CD-1 mouse model assessed as reversal of enhancement of pain threshold at 1 nmol, IT measured after 60 to 105 mins by cold plate assay. Type of assay: functional, organism-based. Particulars: time 60-105 min. An outline of the steps: as §1
The species entered for assay [4] is Mus musculus. In words: Antiallodynic activity in oxaliplatin-induced neuropathy pain CD-1 mouse model assessed as reversal of enhancement of pain threshold at 0.3 nmol, IT measured after 45 mins by cold plate assay. Type of assay: functional, organism-based. An outline of the steps: as §1
For assay [5], the target named is Gap junction beta-1 protein (Homo sapiens) (UniProt P08034). As to the kind of experiment: Inhibition of wild type Cx32(E143) (unknown origin) expressed in Xenopus laevis oocytes assessed as at holding potential of -10 mV and stepped in 5 mV test pulses of 5 sec duration at 10 uM measured by Voltage clamp assay relative to control. Type of assay: cell-based. Particulars: Oocyte.

Assay [6] concerns the target T1, P2X purinoceptor 7 (Homo sapiens) (UniProt Q99572).
T1 sequence (whole entry): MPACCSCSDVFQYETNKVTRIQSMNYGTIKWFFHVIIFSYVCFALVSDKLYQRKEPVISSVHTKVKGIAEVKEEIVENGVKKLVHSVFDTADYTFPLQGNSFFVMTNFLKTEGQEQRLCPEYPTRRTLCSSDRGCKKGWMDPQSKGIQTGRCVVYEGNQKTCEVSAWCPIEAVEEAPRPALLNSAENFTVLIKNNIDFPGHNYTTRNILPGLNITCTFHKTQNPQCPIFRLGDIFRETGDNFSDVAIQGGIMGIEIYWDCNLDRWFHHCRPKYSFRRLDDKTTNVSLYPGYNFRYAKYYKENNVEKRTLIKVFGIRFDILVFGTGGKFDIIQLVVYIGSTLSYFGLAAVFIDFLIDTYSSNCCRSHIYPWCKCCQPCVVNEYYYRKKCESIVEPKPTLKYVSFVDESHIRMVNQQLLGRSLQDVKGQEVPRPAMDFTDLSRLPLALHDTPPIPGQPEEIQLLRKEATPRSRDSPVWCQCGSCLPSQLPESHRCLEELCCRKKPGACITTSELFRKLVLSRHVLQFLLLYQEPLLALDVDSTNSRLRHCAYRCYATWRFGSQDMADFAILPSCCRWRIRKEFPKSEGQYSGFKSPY
In words: Inhibition of human P2X7R expressed in Xenopus laevis oocytes assessed as inhibition of BzATP-induced cell membrane current at 10 uM measured by Whole cell voltage clamp assay relative to control. Particulars: Oocyte. Type of assay: cell-based.

Assay [7] deals with Mus musculus. In words: Antiallodynic activity in oxaliplatin-induced neuropathy pain IT dosed CD-1 mouse model assessed as reversal of enhancement of pain threshold by measuring minimum effective dose measured 60 to 75 mins by cold plate assay. Particulars: dose 0.3 nmol, time 60-75 min. Type of assay: functional, organism-based. In outline: (§2)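 Male CD-1 mice (22–25 g) were given oxaliplatin 2.4 mg kg−1 i.p. in 5% glucose on days 1–2, 5–9 and 12–14, with vehicle controls. Behavioural tests were done on day 15. Compounds in saline were injected intrathecally at L4–L5 at 0.1–1 nmol. Mice were placed on a 4 °C cold plate, and latency to the first hind-paw lifting or licking was recorded every 15 min.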

Assay [8] is filed under the species Mus musculus. In words: Antiallodynic activity in oxaliplatin-induced neuropathy pain CD-1 mouse model assessed as reversal of enhancement of pain threshold at 1 nmol, IT measured after 45 to 90 mins by cold plate assay. The format is functional, organism-based. Particulars: time 45-90 min. An outline of the steps: as §2

Calls of active or inactive are those of the source.

The values below come from ChEMBL document CHEMBL4831489, “Design and synthesis of the first indole-based blockers of Panx-1 channel” (Eur J Med Chem, 2021).

The term inhibition denotes the percentage by which the read-out fell short of the control. What is called IC50 is the concentration needed to halve the response being measured.

Pannexin-1, sequence (Q9JIP4 whole entry, the tested form may be a part): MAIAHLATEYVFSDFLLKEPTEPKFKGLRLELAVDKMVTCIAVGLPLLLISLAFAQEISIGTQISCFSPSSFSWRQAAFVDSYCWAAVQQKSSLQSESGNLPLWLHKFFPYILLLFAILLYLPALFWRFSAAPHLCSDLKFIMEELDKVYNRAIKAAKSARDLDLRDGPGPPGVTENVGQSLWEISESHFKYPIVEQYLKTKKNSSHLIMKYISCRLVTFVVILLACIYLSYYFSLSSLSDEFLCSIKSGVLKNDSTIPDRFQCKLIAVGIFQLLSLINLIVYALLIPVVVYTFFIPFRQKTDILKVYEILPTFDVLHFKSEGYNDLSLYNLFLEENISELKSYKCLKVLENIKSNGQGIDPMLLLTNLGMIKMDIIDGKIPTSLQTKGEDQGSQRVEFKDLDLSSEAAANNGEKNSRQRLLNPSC
Pannexin-1 (Mus musculus), sequence (Q9JIP4 whole entry, the tested form may be a part): as above
Gap junction beta-1 protein (Homo sapiens), sequence (P08034 whole entry): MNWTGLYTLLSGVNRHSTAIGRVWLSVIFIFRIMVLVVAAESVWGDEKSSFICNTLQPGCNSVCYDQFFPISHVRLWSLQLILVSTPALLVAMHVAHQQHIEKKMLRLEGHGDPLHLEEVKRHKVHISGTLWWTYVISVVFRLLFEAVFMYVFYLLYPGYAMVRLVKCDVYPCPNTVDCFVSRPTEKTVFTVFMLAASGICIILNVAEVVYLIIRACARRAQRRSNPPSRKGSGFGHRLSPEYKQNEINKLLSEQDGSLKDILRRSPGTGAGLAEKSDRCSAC

Turning to `O=C(O)c1cc2cc(N(Cc3ccccc3)Cc3ccccc3)ccc2n1Cc1ccccc1`, the result in the assay listed under Mus musculus [1] was inactive. Moreover, the inhibition in assay [2] was 0%.

As to `O=C(O)c1cc2cc([N+](=O)[O-])ccc2n1CCc1ccccc1`, the inhibition in [2] stood at 56.3%.

On to `O=C(O)c1cc2cc(S(=O)(=O)N(CCc3ccccc3)Cc3ccccc3)ccc2n1CCc1ccccc1`, for which the inhibition in assay [2] was 37.3%.

With `O=C(O)c1cc2cc([N+](=O)[O-])ccc2n1CCCc1ccccc1`, the IC50 at Pannexin-1 was determined as 23.1 µM. Further, the inhibition in assay [2] was 65.5%.

`O=C(O)c1cc2cc([N+](=O)[O-])ccc2n1Cc1ccccc1`: in [2], the inhibition worked out at 51.3%.

Turning to `O=C(O)c1cn(CCCCc2ccccc2)c2ccc([N+](=O)[O-])cc12`, the inhibition in assay [2] came to 65.7%.

Consider `O=C(O)c1cc2cc(S(=O)(=O)NCc3ccccc3)ccc2n1Cc1ccccc1`, for which, in [2], the inhibition was 42%.

Consider `O=C(O)c1cn(CCCCCc2ccccc2)c2ccc([N+](=O)[O-])cc12`, for which, in assay [2], the inhibition worked out at 32.3%.

In the case of `O=C(O)c1ccc(Cn2c(C(=O)O)cc3cc([N+](=O)[O-])ccc32)cc1`, on Pannexin-1, the IC50 came to 4.9 µM. In addition, in assay [2], the inhibition turned out to be 61%.

For `O=C(O)c1cc2cc([N+](=O)[O-])ccc2n1CCCCCc1ccccc1`, the inhibition in assay [2] was found to be 58%.

With `NS(=O)(=O)c1ccc2c(c1)cc(C(=O)O)n2Cc1ccc(C(=O)O)cc1`, in assay [2], the inhibition worked out at 61.7%.

As to `O=C(O)c1ccc(CNS(=O)(=O)c2ccc3c(c2)cc(C(=O)O)n3Cc2ccc(C(=O)O)cc2)cc1`, the result in the assay filed under Mus musculus [3] and in the assay listed under Mus musculus [4] was Active. Further, the 50% inhibitory concentration (IC50) at Pannexin-1 is 0.8 µM. Besides, the inhibition came to 0% in [5], 0% in assay [6] and 100% in assay [2].

`O=C(O)c1cc([N+](=O)[O-])ccc1NCCCc1ccccc1` [5-NITRO-2-PHENYLPROPYLAMINOBENZOIC ACID [NPPB]]: on Pannexin-1, the half-maximal inhibitory concentration (IC50) came to 50 µM.

`O=C(O)c1cn(Cc2ccccc2)c2ccc([N+](=O)[O-])cc12`: the IC50 at Pannexin-1 was 27.5 µM. Besides, the inhibition in assay [2] was 65%.

Consider `O=C(O)c1cc2cc(S(=O)(=O)N(Cc3ccccc3)Cc3ccccc3)ccc2n1CCc1ccccc1`, for which the inhibition in [2] was 41.3%.

As to `O=C(O)c1cc2cc(S(=O)(=O)NCCc3ccccc3)ccc2n1CCc1ccccc1`, the inhibition in assay [2] turned out to be 57.7%.

As to `O=C(O)c1cc2cc(S(=O)(=O)N(Cc3ccccc3)Cc3ccccc3)ccc2n1Cc1ccccc1`, the inhibition in assay [5] was 20%; in assay [6], 0%; in assay [2], 41%.

On to `CCN(Cc1cccc(S(=O)(=O)O)c1)c1ccc(C(=C2C=CC(=[N+](CC)Cc3cccc(S(=O)(=O)O)c3)C=C2)c2ccccc2S(=O)(=O)[O-])cc1`, for which the IC50 on Pannexin-1 amounted to 0.27 µM.

`O=C(O)c1cn(CCCc2ccccc2)c2ccc([N+](=O)[O-])cc12`: the IC50 on Pannexin-1 was determined as 12.4 µM. Besides, the result in the assay on Mus musculus [7] and in the assay listed under Mus musculus [8] was Active. Further, the inhibition in assay [5] was determined as 0%; in [6], 0%; in assay [2], 71%.

For `NS(=O)(=O)c1ccc2c(c1)cc(C(=O)O)n2Cc1ccccc1`, the results for the inhibition in assay [5], in [6] and in [2] were 15%, 15% and 29.3%, respectively.

For the compound `O=C(O)c1ccc(CCn2c(C(=O)O)cc3cc([N+](=O)[O-])ccc32)cc1`, the inhibition in assay [2] was 31.7%.

Consider `O=C(O)c1cn(Cc2ccccc2)c2ccc(N(Cc3ccccc3)Cc3ccccc3)cc12`, for which the inhibition in assay [2] worked out at 19.5%.

Turning to `O=C(O)c1ccc(CN(Cc2ccc(C(=O)O)cc2)S(=O)(=O)c2ccc3c(c2)cc(C(=O)O)n3Cc2ccc(C(=O)O)cc2)cc1`, the inhibition in assay [2] was 79%.

For the compound `O=C(O)c1ccc(Cn2c(C(=O)O)cc3cc(S(=O)(=O)N(Cc4ccccc4)Cc4ccccc4)ccc32)cc1`, the IC50 at Pannexin-1 came out at 0.25 µM. In addition, the inhibition in assay [5] turned out to be 0%; in assay [6], 61.8%; in assay [2], 100%.

`O=C(O)c1ccc(Cn2cc(C(=O)O)c3cc([N+](=O)[O-])ccc32)cc1`: the inhibition in assay [2] is 54%.

Consider `CCCN(CCC)S(=O)(=O)c1ccc(C(=O)O)cc1` [PROBENECID], for which, at Pannexin-1, the IC50 was found to be 150 µM.

On to `O=C(O)c1cn(CCc2ccccc2)c2ccc([N+](=O)[O-])cc12`, for which, in assay [2], the inhibition worked out at 52.7%.

Consider `O=C(O)c1ccc(CCn2cc(C(=O)O)c3cc([N+](=O)[O-])ccc32)cc1`, for which the inhibition in assay [2] is 73%.
